Data published in ChEMBL document CHEMBL4765447, “Design, synthesis and biological evaluation of diamino substituted cyclobut-3-ene-1,2-dione derivatives for the treatment of drug-resistant tuberculosis” (Eur J Med Chem, 2020).
Converted amounts (≈) assume the structure as drawn.

Key:
[1] = system: Mycobacterium tuberculosis H37Rv; experiment: Inhibition of ATP synthase in Mycobacterium tuberculosis H37Rv assessed as reduction in bacterial growth incubated for 7 days by microplate alamar blue assay; details: time 7.0 day
Outline: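 Microplate alamar blue assay. Strains grown to late log phase in 7H9 broth with 0.2% glycerol, 0.05% Tween 80 and 10% ADC, then washed, filtered (8 µm) and frozen. Twofold compound dilutions with 2×10^5 CFU per well at 37 °C. On day 7, Tween 80 and alamar blue added; after 16–24 h, fluorescence read at 530/590 nm. MIC is the lowest concentration giving ≥90% fluorescence reduction versus bacterium-only controls.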

Vero = experiment: Cytotoxicity against African green monkey Vero cells assessed as reduction in cell viability measured after 48 hrs by MTT assay; assay type: cell-based; details: Chlorocebus sabaeus
Outline: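 Vero cells grown in RPMI1640 with 10% FBS at 37 °C, 5% CO2, seeded at 4×10^5 cells/mL. Threefold dilutions from 64 to 0.26 µg/mL final, incubated 48 h at 37 °C. Monolayers washed with HBSS, then MTT added for 4 h. Absorbance read at 492 nm.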

[2] = Half life in CD-1 mouse hepatocytes at 1 uM measured after 30 mins by LC-MS/MS analysis; assay type: ADME, cell-based, Hepatocyte
Outline: (§1)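 Pooled male CD-1 mouse or pooled human hepatocytes, pre-incubated 20 min at 37 °C in CO2. Compound at 1 µM final with 1 million cells/mL. Samples taken at 0 and 30 min, quenched and centrifuged 15 min at 4 °C. Parent compound remaining measured by LC-MS/MS.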

[3] = Half life in human hepatocytes at 1 uM measured after 30 mins by LC-MS/MS analysis; assay type: ADME, cell-based, Hepatocyte; outline: as §1
[4] = Intrinsic clearance in CD-1 mouse hepatocytes at 1 uM measured after 30 mins by LC-MS/MS analysis; assay type: ADME, cell-based, Hepatocyte; details: 0.5 h; outline: as §1
[5] = Intrinsic clearance in human hepatocytes at 1 uM measured after 30 mins by LC-MS/MS analysis; assay type: ADME, cell-based, Hepatocyte; details: 0.5 h; outline: as §1
[6] = target: Voltage-gated inwardly rectifying potassium channel KCNH2 (Homo sapiens, UniProt Q12809); experiment: Inhibition of human ERG stably expressed in HEK293 cells by whole-cell manual patch clamp method; assay type: cell-based
[7] = Cmax in Balb/c mouse at 50 mg/kg, po by LC-MS analysis; assay type: ADME, organism-based; set-up: route oral, dose 50 mg/kg; details: in vivo
Outline: (§2)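 Male Balb/c mice (26–27 g), three per route. Single dose of 50 mg/kg p.o. in 0.5% carboxymethyl cellulose (5 mg/mL), or 5 mg/kg i.v. in 10% DMSO/50% PEG400/40% water (1 mg/mL). Blood taken at 5, 15, 30 min, 1, 2, 4, 7 and 24 h. Plasma extracted with acetonitrile (terfenadine internal standard) and quantified by LC-MS/MS in positive ESI. Non-compartmental analysis. F = dose-corrected AUC p.o./i.v.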

[8] = Tmax in Balb/c mouse at 50 mg/kg, po by LC-MS analysis; assay type: ADME, organism-based; details: in vivo; outline: as §2
[9] = Elimination half life in Balb/c mouse at 50 mg/kg, po by LC-MS analysis; assay type: ADME, organism-based; details: in vivo, read-out: beta t1/2 (converted); outline: as §2
[10] = AUC (0 to t) in Balb/c mouse at 50 mg/kg, po by LC-MS analysis; assay type: ADME, organism-based; set-up: dose 50 mg/kg; details: in vivo; outline: as §2
[11] = AUC (0 to infinity) in Balb/c mouse at 50 mg/kg, po by LC-MS analysis; assay type: ADME, organism-based; set-up: route oral, time infinity, dose 50 mg/kg; details: in vivo; outline: as §2
[12] = MRT (0 to infinity) in Balb/c mouse at 50 mg/kg, po by LC-MS analysis; assay type: ADME, organism-based; details: in vivo; outline: as §2
[13] = Oral bioavailability in Balb/c mouse at 50 mg/kg by LC-MS analysis; assay type: ADME, organism-based; details: in vivo; outline: as §2
[14] = Elimination half life in Balb/c mouse at 5 mg/kg, iv by LC-MS analysis; assay type: ADME, organism-based; details: in vivo, read-out: beta t1/2 (converted); outline: as §2
[15] = AUC (0 to t) in Balb/c mouse at 5 mg/kg, iv by LC-MS analysis; assay type: ADME, organism-based; set-up: dose 5 mg/kg; details: in vivo; outline: as §2
[16] = AUC (0 to infinity) in Balb/c mouse at 5 mg/kg, iv by LC-MS analysis; assay type: ADME, organism-based; set-up: time infinity, route intravenous, dose 5 mg/kg; details: in vivo; outline: as §2
[17] = MRT (0 to infinity) in Balb/c mouse at 5 mg/kg, iv by LC-MS analysis; assay type: ADME, organism-based; details: in vivo; outline: as §2
[18] = Clearance in Balb/c mouse at 5 mg/kg, iv by LC-MS analysis; assay type: ADME, organism-based; details: in vivo; outline: as §2

Voltage-gated inwardly rectifying potassium channel KCNH2, sequence (Q12809 whole entry): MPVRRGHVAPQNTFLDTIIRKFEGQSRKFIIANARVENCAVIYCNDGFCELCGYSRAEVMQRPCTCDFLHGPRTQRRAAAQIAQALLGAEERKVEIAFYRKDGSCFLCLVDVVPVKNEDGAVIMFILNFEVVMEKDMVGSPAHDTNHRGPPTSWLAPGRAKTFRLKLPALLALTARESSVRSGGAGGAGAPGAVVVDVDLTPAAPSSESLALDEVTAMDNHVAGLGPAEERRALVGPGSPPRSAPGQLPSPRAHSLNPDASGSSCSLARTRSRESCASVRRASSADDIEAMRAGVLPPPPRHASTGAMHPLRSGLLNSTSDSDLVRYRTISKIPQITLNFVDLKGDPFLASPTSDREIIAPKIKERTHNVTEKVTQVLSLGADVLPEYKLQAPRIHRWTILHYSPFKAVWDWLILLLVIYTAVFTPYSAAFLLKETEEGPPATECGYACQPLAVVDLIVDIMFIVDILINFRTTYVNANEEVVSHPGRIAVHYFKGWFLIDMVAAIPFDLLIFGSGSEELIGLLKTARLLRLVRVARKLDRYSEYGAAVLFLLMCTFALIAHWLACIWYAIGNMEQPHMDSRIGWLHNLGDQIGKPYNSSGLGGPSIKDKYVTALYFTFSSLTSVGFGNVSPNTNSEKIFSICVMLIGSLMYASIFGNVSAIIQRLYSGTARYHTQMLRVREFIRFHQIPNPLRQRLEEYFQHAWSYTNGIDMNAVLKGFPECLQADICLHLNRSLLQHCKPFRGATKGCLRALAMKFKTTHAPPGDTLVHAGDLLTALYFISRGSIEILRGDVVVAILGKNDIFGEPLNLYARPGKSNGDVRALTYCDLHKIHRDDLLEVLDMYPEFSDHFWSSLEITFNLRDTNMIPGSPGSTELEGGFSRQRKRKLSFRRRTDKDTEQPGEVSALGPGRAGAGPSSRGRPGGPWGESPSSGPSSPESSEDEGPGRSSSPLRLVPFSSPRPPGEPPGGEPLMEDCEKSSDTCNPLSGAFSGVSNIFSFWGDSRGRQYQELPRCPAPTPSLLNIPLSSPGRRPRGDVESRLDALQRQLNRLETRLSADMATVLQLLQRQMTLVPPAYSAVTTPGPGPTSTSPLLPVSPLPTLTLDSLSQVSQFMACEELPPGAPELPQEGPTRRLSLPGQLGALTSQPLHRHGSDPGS

Structure (SMILES)	MIC=>90 [1]	IC50 (Vero)	also measured
O=c1c(NCc2ccccn2)c(Nc2ccc(N3CCOCC3)cn2)c1=O	> 32 µg/mL	–	–
O=c1c(NCc2ccccn2)c(Nc2cccc(N3CCSCC3)c2)c1=O	> 32 µg/mL	–	–
O=C1OCC(c2ccc(N3CCOCC3)cc2)=C1NCc1cccnc1	> 32 µg/mL	–	–
O=c1c(NCc2ccccn2)c(Nc2ccc(N3CCOCC3)nc2)c1=O	> 32 µg/mL	–	–
O=c1c(NCc2ccccn2)c(Nc2ccc3c(c2)OCCCO3)c1=O	2.22 µg/mL (≈ 6.32 µM)	> 64 µg/mL	–
O=c1c(NCc2ccccn2)c(Nc2ccc(N3CCSCC3)cc2)c1=O	1.54 µg/mL (≈ 4.06 µM)	> 64 µg/mL	half-life at 1 µM [2]: 12.6 min; half-life at 1 µM [3]: 12.1 min; intrinsic clearance [4]: 55.1 µL/min; intrinsic clearance [5]: 57.2 µL/min; IC50 [6]: > 30 µM
O=c1c(NCc2ccccn2)c(Nc2ccc3ncsc3c2)c1=O	1.91 µg/mL (≈ 5.68 µM)	> 64 µg/mL	–
CO[C@H]1/C=C/O[C@@]2(C)Oc3c(C)c(O)c4c(O)c(c(/C=N/N5CCN(C)CC5)c(O)c4c3C2=O)NC(=O)/C(C)=C\C=C\[C@H](C)[C@H](O)[C@@H](C)[C@@H](O)[C@@H](C)[C@H](OC(C)=O)[C@@H]1C	0.015 µg/mL (≈ 0.0182 µM)	–	–
O=C1COCCN1c1ccc(Nc2c(NCc3ccccn3)c(=O)c2=O)cc1	7.75 µg/mL (≈ 20.5 µM)	–	–
COc1cccc(Nc2c(NCc3ccccn3)c(=O)c2=O)c1	6.02 µg/mL (≈ 19.5 µM)	–	–
COc1cc(Nc2c(NCc3ccccn3)c(=O)c2=O)ccc1N1CCSCC1	> 32 µg/mL	–	–
CN(C)c1ccc(Nc2c(NCc3ccccn3)c(=O)c2=O)cc1	2 µg/mL (≈ 6.19 µM)	–	–
O=C1CCCc2cc(Nc3c(NCc4ccccn4)c(=O)c3=O)ccc21	0.739 µg/mL (≈ 2.13 µM)	> 64 µg/mL	half-life at 1 µM [2]: 10.3 min; half-life at 1 µM [3]: 41.9 min; intrinsic clearance [4]: 67.2 µL/min; intrinsic clearance [5]: 16.6 µL/min
Cc1cc(Nc2c(NCc3ccccn3)c(=O)c2=O)ccc1N1CCOCC1	2.45 µg/mL (≈ 6.48 µM)	> 64 µg/mL	–
O=C1NC(=O)C(c2ccc(N3CCOCC3)cc2)=C1NCc1ccccn1	> 32 µg/mL	–	–
O=C1OCC(NCc2ccccn2)=C1c1ccc(N2CCOCC2)cc1	> 32 µg/mL	–	–
O=C1CCc2ccc(Nc3c(NCc4ccccn4)c(=O)c3=O)cc21	1.83 µg/mL (≈ 5.5 µM)	> 64 µg/mL	–
O=c1c(NCc2ccccn2)c(Nc2ccc3[nH]ccc3c2)c1=O	> 32 µg/mL	–	–
O=c1c(NCc2ccccn2)c(Nc2ccc3sccc3c2)c1=O	> 32 µg/mL	–	–
COc1ccccc1Nc1c(NCc2ccccn2)c(=O)c1=O	> 32 µg/mL	–	–
O=c1c(NCc2ccccn2)c(Nc2ccc(N3CCCCC3)cc2)c1=O	3.76 µg/mL (≈ 10.4 µM)	–	–
O=C1CCc2cc(Nc3c(NCc4ccccn4)c(=O)c3=O)ccc21	3.46 µg/mL (≈ 10.4 µM)	> 64 µg/mL	–
O=c1c(NCc2ccccn2)c(Nc2ccc(N3CCSCC3)c(C(F)(F)F)c2)c1=O	9.4 µg/mL (≈ 21 µM)	–	–

Structure (SMILES)	MIC=>90 [1]	IC50 (Vero)	also measured
O=c1c(NCc2cccnc2)c(Nc2ccc(N3CCSCC3)cc2)c1=O	> 32 µg/mL	–	–
O=c1c(NCc2ccccn2)c(-c2ccc(N3CCOCC3)cc2)c1=O	0.12 µg/mL (≈ 0.343 µM)	> 64 µg/mL	half-life at 1 µM [2]: 17.1 min; half-life at 1 µM [3]: 31.7 min; intrinsic clearance [4]: 40.6 µL/min; intrinsic clearance [5]: 21.9 µL/min; IC50 [6]: > 30 µM
O=c1c(NCc2ccccn2)c(Nc2ccc(C(F)(F)F)cc2)c1=O	14.9 µg/mL (≈ 42.9 µM)	–	–
N#Cc1cc(Nc2c(NCc3ccccn3)c(=O)c2=O)ccc1N1CCSCC1	1.23 µg/mL (≈ 3.04 µM)	> 64 µg/mL	–
O=c1c(NCc2ccccn2)c(Nc2ccc(N3CCCOCC3)cc2)c1=O	6.65 µg/mL (≈ 17.6 µM)	–	–
O=c1c(NCc2ccccn2)c(Nc2ccc3scnc3c2)c1=O	0.963 µg/mL (≈ 2.86 µM)	> 64 µg/mL	IC50 [6]: > 10 µM
NNC(=O)c1ccncc1	0.019 µg/mL (≈ 0.139 µM)	–	–
O=C1OCC(NCc2ccccn2)=C1c1ccc(N2CCSCC2)cc1	> 32 µg/mL	–	–
O=C1OCC(NCc2cccnc2)=C1c1ccc(N2CCOCC2)cc1	> 32 µg/mL	–	–
Cc1cc(Nc2c(NCc3ccccn3)c(=O)c2=O)ccc1N1CCSCC1	0.496 µg/mL (≈ 1.26 µM)	> 64 µg/mL	half-life at 1 µM [2]: 5.4 min; half-life at 1 µM [3]: 9 min; intrinsic clearance [4]: 127.8 µL/min; intrinsic clearance [5]: 77 µL/min; IC50 [6]: > 10 µM
O=c1c(NCc2ccccn2)c(Nc2ccc(N3CC[S+]([O-])CC3)cc2)c1=O	15.8 µg/mL (≈ 39.9 µM)	–	–
O=c1c(NCc2ccccn2)c(Nc2ccc(Cl)cc2)c1=O	7.7 µg/mL (≈ 24.5 µM)	–	–
O=c1c(NCc2ccccn2)c(Nc2ccc3c(c2)CCC3)c1=O	0.979 µg/mL (≈ 3.07 µM)	> 64 µg/mL	half-life at 1 µM [2]: 11.1 min; half-life at 1 µM [3]: 10.3 min; intrinsic clearance [4]: 62.4 µL/min; intrinsic clearance [5]: 67.1 µL/min; IC50 [6]: > 30 µM
O=c1c(NCc2ccccn2)c(Nc2ccc3c(c2)OCO3)c1=O	0.452 µg/mL (≈ 1.4 µM)	> 64 µg/mL	half-life at 1 µM [2]: 17 min; half-life at 1 µM [3]: > 93.2 min; intrinsic clearance [4]: 40.8 µL/min; intrinsic clearance [5]: < 7.4 µL/min; IC50 [6]: > 30 µM; Cmax [7]: 1330 ng/mL; Tmax [8]: 49.8 min; half-life [9]: 30.6 min; AUC(0-t) [10]: 2200 ng·h/mL; AUC(0-inf) [11]: 2200 ng·h/mL; MRT inf [12]: 81.6 min; bioavailability [13]: 13.1%; half-life [14]: 19.8 min; AUC(0-t) [15]: 1670 ng·h/mL; AUC(0-inf) [16]: 1670 ng·h/mL; MRT inf [17]: 16.8 min; clearance [18]: 51.4 mL/min/kg
O=C1OCC(c2ccc(N3CCOCC3)cc2)=C1NCc1ccccn1	> 32 µg/mL	–	–
O=c1c(NCc2ccccn2)c(Nc2ccc(N3CCOCC3)cc2)c1=O	3.75 µg/mL (≈ 10.3 µM)	> 64 µg/mL	half-life at 1 µM [2]: > 93.2 min; half-life at 1 µM [3]: > 93.2 min; intrinsic clearance [4]: < 7.4 µL/min; intrinsic clearance [5]: < 7.4 µL/min; IC50 [6]: > 30 µM
Cc1cccc(CNc2c(Nc3ccc(N4CCSCC4)cc3)c(=O)c2=O)n1	3.65 µg/mL (≈ 9.24 µM)	–	–
O=C1NC(=O)C(c2ccc(N3CCOCC3)cc2)=C1NCc1cccnc1	> 32 µg/mL	–	–
Cc1ccc(CNc2c(Nc3ccc(N4CCSCC4)cc3)c(=O)c2=O)nc1	> 32 µg/mL	–	–
COc1ccc(Nc2c(NCc3ccccn3)c(=O)c2=O)cc1	3.42 µg/mL (≈ 11 µM)	–	–
O=C1NC(=O)C(c2ccc(N3CCOCC3)cc2)=C1NCc1ccncc1	> 32 µg/mL	–	–
O=c1c(NCc2ccccn2)c(Nc2ccc3c(c2)OCCO3)c1=O	1.89 µg/mL (≈ 5.59 µM)	> 64 µg/mL	–
